Screening results: PubChem, The Scripps Research Institute Molecular Screening Center
Rows were chosen to be rich in hits. Some 2.3% of all compounds tested hit in one or more screens of this group.
TAAR1 agonist: agonists of human TAAR1; Q96RJ0; CHO RD-HGA16 TAAR1, Fluo-8 calcium fluorescence; vehicle wells 0%, saturating PEA agonist 100%; activation, % at 3 µM; actives 0.99% (n = 360,000);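 active means activation above the mean activation of all test compounds in the run plus 3 SD, cut at about 38% in these data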
Target sequence (Q96RJ0 whole entry, looked up): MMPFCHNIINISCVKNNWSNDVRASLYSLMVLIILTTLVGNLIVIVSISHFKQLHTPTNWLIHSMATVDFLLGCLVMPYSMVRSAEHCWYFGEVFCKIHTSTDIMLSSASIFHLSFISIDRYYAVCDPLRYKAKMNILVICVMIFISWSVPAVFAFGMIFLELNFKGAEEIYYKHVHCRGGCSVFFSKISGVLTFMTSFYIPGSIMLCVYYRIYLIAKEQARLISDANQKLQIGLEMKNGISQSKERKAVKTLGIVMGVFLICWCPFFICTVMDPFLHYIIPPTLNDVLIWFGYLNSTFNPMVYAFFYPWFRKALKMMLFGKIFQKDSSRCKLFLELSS
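System: CHO-derived RD-HGA16 cells with stable Gα16 and human TAAR1 / Times: 17-24 h plating, Fluo-8 75 min 37 °C, 30 min RT / Technique: calcium-sensitive Fluo-8 signal, excitation 470-495, emission 515-575 nm / Measure: % activation relative to PEA EC100 response / Benchmarks: DMSO and PEA EC100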
V1aR counter: activates human V1a receptor in oxytocin agonist counter-screen; AID 2797; activation, % at 3 µM; actives 0.25% (n = 320,000); P37288; CHO-V1R cells, Fluo-8 calcium fluorescence, agonist mode; 0% DMSO, 100% 3 nM vasopressin;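 active means activation above the mean activation of all tested compounds plus 3 SD, per screening run, cut at about 20% in these data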;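 further: signal is peak over basal fluorescence ratio across a 100 second FLIPR read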
OXTR ag: human OXTR agonism | P30559 | CHO-OTR cells, Fluo-8 calcium fluorescence; normalized: DMSO 0%, oxytocin 100% | activation, % at 3 µM | actives 0.32% (n = 320,000);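 active means activation above the mean of all tested compounds plus 3 SD, cutoff set per screening run, cut at about 20% in these data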;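 further: peak over basal fluorescence ratio from a 100 s FLIPR kinetic read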
OXTR potentiate: potentiates the human oxytocin receptor response; actives 0.061% (n = 320,000); CHO-OTR cells, Fluo-8 calcium fluorescence, potentiator mode; 0% = oxytocin EC15, 100% = EC100; activation, % at 3 µM; P30559;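 active means activation above that plate's cutoff, the mean activation of tested compounds plus 3 SD, cut at about 6.6% in these data, passing the limit was not always enough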;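 further: 100% uses oxytocin at 75 nM as the full agonist control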
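assay system = CHO-OTR cells, human receptor | schedule = compound 6 min at room temperature before oxytocin, 100 s read | detection = Fluo-8 intracellular calcium fluorescence, ex 470-495, em 515-575 nm | evaluation = normalized max/min fluorescence ratio, % activation | control set = EC15 oxytocin alone as 0%, 75 nM oxytocin (EC100) as 100%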
TAAR1 antagonist: antagonists of human TAAR1 | inhibition, % at 3 µM | CHO RD-HGA16 TAAR1, Fluo-8 calcium fluorescence, antagonist | actives 1.5% (n = 360,000) | Q96RJ0 | AID 624466;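 active means inhibition above a per-plate cutoff, the mean inhibition of test compounds on that plate plus 3 SD, cut at about 49% in these data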;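 further: 0% = DMSO plus EC80 beta-PEA response and 100% = DMSO alone without agonist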
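Test system: hTAAR1-expressing CHO RD-HGA16 cells, Gα16-coupled; Probe or stimulus: EC80 β-phenethylamine stimulus; Compound dosing: single nominal final test compound concentration of 3 µM; Timing: 140 s kinetic read after compound, 140 s after agonist; Signal: Fluo-8 calcium-sensitive fluorescence; Measure: % inhibition of agonist calcium response; Controls: DMSO and EC80 PEA controls.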
OXTR agonist cf: human OXTR agonism, confirmation; shares compounds with OXTR ag; CHO-OTR cells, Fluo-8 calcium fluorescence, agonist; activation, % at 3 µM; actives 20% (n = 390); AID 434963;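 active means mean activation above about 20% derived from the earlier single-dose screen, limit read from the data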;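 further: peak over minimum fluorescence ratio per well during a 100 second FLIPR read; 0% = DMSO alone and 100% = oxytocin high control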
V1aR counter 3x: V1R agonism in triplicate, counter-screen for OXTR agonists | shares compounds with OXTR ag | CHO-V1R cells, Fluo-8 calcium fluorescence, agonist | activation, % at 3 µM | actives 10% (n = 390) | AID 434991;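 active means mean activation over triplicate exceeds the hit threshold set in the earlier primary screen, cut at about 20% in these data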;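 further: peak over basal fluorescence ratio within a 100 second read; 0% = DMSO alone and 100% = 3 nM vasopressin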
The depositor's hits bear a star.

What do the screens show for `CCOC(=O)CN1NC2(CCCC(C)C2)NC1=S` (centres undefined)?
TAAR1 agonist: 4; V1aR counter: 0; OXTR ag: 1; OXTR potentiate: -11; TAAR1 antagonist: 5

Results for CC(C)NCC(O)Cn1c2c(c3ccccc31)CCc1c-2cnn1-c1ccccc1 (centres undefined) ?
TAAR1 agonist: 20; V1aR counter: 19; OXTR ag: 22*; OXTR potentiate: -23; TAAR1 antagonist: -8; OXTR agonist cf: 12; V1aR counter 3x: 6

How did CCN(CC)C(=O)c1ccc(-c2nnc(OC)c3ccccc23)cc1 do in these assays?
TAAR1 agonist: 0; V1aR counter: -1; OXTR ag: -1; OXTR potentiate: 5; TAAR1 antagonist: -31

What do the screens show for `Cn1c(=O)c2[nH]c(CCCCCCCc3nc4ccccc4[nH]3)nc2n(C)c1=O`?
TAAR1 agonist: 4; TAAR1 antagonist: 4

Results for Nc1nc(Cl)cc(N2CCC(c3cc(-c4ccc(Cl)cc4)n[nH]3)CC2)n1 ?
TAAR1 agonist: 29; V1aR counter: 14; OXTR ag: 22*; OXTR potentiate: -13; TAAR1 antagonist: 45; OXTR agonist cf: 9; V1aR counter 3x: 11

What do the screens show for `CC(C(=O)Nc1ccc2c(c1)OCO2)c1ccc([N+](=O)[O-])cc1` (centres undefined)?
TAAR1 agonist: 37; V1aR counter: 19; OXTR ag: 20*; OXTR potentiate: -17; TAAR1 antagonist: 15; OXTR agonist cf: 22*; V1aR counter 3x: 18

Results for CCC(C)N1C(=O)/C(=C/c2c(NCCCOC(C)C)nc3c(C)cccn3c2=O)SC1=S (centres undefined) ?
TAAR1 agonist: 10; V1aR counter: 18; OXTR ag: 21*; OXTR potentiate: -7; TAAR1 antagonist: 13; OXTR agonist cf: 37*; V1aR counter 3x: 85*

How did Cc1cc(Cl)ccc1N=c1ssnc1Cl do in these assays?
TAAR1 agonist: 42*; V1aR counter: 10; OXTR ag: 21*; OXTR potentiate: -9; TAAR1 antagonist: 29; OXTR agonist cf: 21*; V1aR counter 3x: 16

Results for C(=C\c1ccccc1)/CN1CCN(C(CCc2ccccc2)c2nnnn2C2CCCC2)CC1 (centres undefined) ?
TAAR1 agonist: -1; TAAR1 antagonist: 6

How did Nc1nc(SCC(=O)Nc2ccccc2)[nH]c(=O)c1-c1ccccc1 do in these assays?
TAAR1 agonist: 6; V1aR counter: -1; OXTR ag: 0; OXTR potentiate: -2; TAAR1 antagonist: -2

What do the screens show for `FC(F)(F)c1cccc(-c2nc3nc(Cl)c(Cl)nc3[nH]2)c1`?
V1aR counter: 11; OXTR ag: 22*; OXTR potentiate: -25; OXTR agonist cf: 14; V1aR counter 3x: 10

What do the screens show for `COc1ccc(OC)c(NC(=O)Nc2cccc3ccccc23)c1`?
TAAR1 agonist: 2; V1aR counter: -1; OXTR ag: -2; OXTR potentiate: -5; TAAR1 antagonist: -6

Results for CC(C)N(CCNCC(O)COc1ccc(C(C)(C)c2ccccc2)cc1)C(C)C (centres undefined) ?
TAAR1 agonist: 24; V1aR counter: 16; OXTR ag: 23*; OXTR potentiate: -24; TAAR1 antagonist: 12; OXTR agonist cf: 10; V1aR counter 3x: 4

What do the screens show for `Cc1ccc(CN2CCC(c3nc4ccc(Cl)cc4[nH]3)CC2)cc1`?
TAAR1 agonist: 8; V1aR counter: 5; OXTR ag: 5; OXTR potentiate: -4; TAAR1 antagonist: -17

What do the screens show for `CSc1nc(-c2ccccc2)c(-c2ccccc2)[nH]1`?
TAAR1 agonist: 0; V1aR counter: 18; OXTR ag: 23*; OXTR potentiate: -20; TAAR1 antagonist: -5; OXTR agonist cf: -1; V1aR counter 3x: 0
